According to ChEMBL document CHEMBL1138796, “Novel 5-HT7 receptor inverse agonists. Synthesis and molecular modeling of arylpiperazine- and 1,2,3,4-tetrahydroisoquinoline-based arylsulfonamides” (J Med Chem, 2004):
Several values for one entry are separate records, joined by “and”; a condition that tells them apart may be missing. Identical values can stand only once.

What was measured:
[1] = target: 5-hydroxytryptamine receptor 7 (Rattus norvegicus) (UniProt P32305); test: Effect on basal adenylate cyclase activity relative to potency of methiothepin using rat 5-HT7 receptor expressed in HEK cells; format: cell-based; settings: HEK293
5-hydroxytryptamine receptor 7 (Rattus norvegicus), sequence (P32305 whole entry): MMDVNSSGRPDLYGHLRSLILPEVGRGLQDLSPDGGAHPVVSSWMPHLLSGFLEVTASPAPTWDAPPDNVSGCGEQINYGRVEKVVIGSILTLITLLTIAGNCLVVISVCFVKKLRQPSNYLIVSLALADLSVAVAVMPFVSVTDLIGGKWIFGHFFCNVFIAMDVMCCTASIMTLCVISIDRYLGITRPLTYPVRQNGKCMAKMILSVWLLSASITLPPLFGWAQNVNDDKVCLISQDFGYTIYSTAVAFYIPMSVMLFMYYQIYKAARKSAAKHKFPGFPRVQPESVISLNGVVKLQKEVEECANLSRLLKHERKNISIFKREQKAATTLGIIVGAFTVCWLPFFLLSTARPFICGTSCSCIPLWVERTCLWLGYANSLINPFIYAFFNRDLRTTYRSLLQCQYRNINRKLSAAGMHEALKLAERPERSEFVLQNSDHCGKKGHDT

[2] = target: 5-hydroxytryptamine receptor 7 (Rattus norvegicus, UniProt P32305); test: Binding affinity towards rat 5-HT7 receptor expressed in HEK cells; format: cell-based, HEK293
5-hydroxytryptamine receptor 7, sequence (P32305 whole entry): as above
Procedure, shortened: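 Membranes of HEK cells expressing rat 5-HT7, resuspended in 50 mM Tris HCl pH 7.4 with 0.5 mM EDTA, 10 mM MgSO4, 2 mM CaCl2, 10 µM pargyline, 0.1% ascorbic acid; 20 µg protein with 0.3 nM [3H]5-CT, 2 h at room temperature; nonspecific binding with 10 µM 5-HT; filtration, scintillation counting; IC50 by log regression, Ki via Cheng-Prusoff.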

[3] = pKa; format: physicochemical
[4] = Partition coefficient (logP); format: physicochemical; settings: octanol/water

Structure (SMILES) | cAMP [1] [%] | Ki [2] | pKa [3] | logP ([4]; read-out: logP) | logP [4]
COc1ccc2c(c1)CCN(CCCNS(=O)(=O)c1ccccc1)C2 | -36 | 0.075 µM | 7 | 2.3 | 
CCN(CCCN1CCc2cc(OC)ccc2C1)S(=O)(=O)c1ccc(C)cc1 | -95 | 0.011 µM | 7.4 | 3.8 | 
CSc1ccc2c(c1)[C@@H](N1CCN(C)CC1)Cc1ccccc1S2 | -100 |  | 8.1 | 3.4 | 
CC1CCN(CC[C@H]2CCCN2S(=O)(=O)c2cccc3ccccc23)CC1 |  | 0.01 µM | 10.4 | 4.2 | 
Cc1cccc(S(=O)(=O)N2CCC[C@@H]2CCN2CCC(C)CC2)c1 [SB-258741] |  | 0.003 µM | 10.4 | 3.7 | 
COc1ccc(S(=O)(=O)NCCCN2CCc3cc(OC)ccc3C2)cc1 | -84 | 1.2 µM | 7 | 2.5 | 
CCN(CCCN1CCc2cc(OC)ccc2C1)S(=O)(=O)c1cccc2ccccc12 | -91 | 0.019 µM | 7.4 | 4.3 | 
COc1ccc2c(c1)CCN(CCCNS(=O)(=O)c1cccc3ccccc13)C2 | -104 | 0.36 µM | 7 | 3.6 | 
COc1ccc2c(c1)N(CCN(C)C)CCO2 |  | 1.18 µM and 1.1 µM | 8.6 | 1.6 | 1.6
COc1ccc2c(c1)CCN(CCCNS(=O)(=O)c1ccc(C)cc1)C2 | -61 | 0.52 µM | 7 | 3 | 
CC1CCN(CC[C@H]2CCCN2S(=O)(=O)c2cccc(O)c2)CC1 |  | 0.001 µM | 10.4 | 2.7 | 
CCN(CCCN1CCc2cc(OC)ccc2C1)S(=O)(=O)c1ccccc1 | -93 | 0.054 µM | 7.4 | 3.1 | 
CCN(CCCN1CCc2cc(OC)ccc2C1)S(=O)(=O)c1ccc(OC)cc1 | -94 | 0.029 µM | 7.4 | 3.3 | 
COc1ccc(S(=O)(=O)NCCCN2CCN(c3ccccc3OC)CC2)cc1 | -35 | 0.1 µM | 7.5 | 2.1 | 
COc1ccc2c(c1)c(CCN(C)C)cn2C | -7 | 1.18 µM | 9.2 | 2.7 | 
CCN(CCCN1CCN(c2ccccc2OC)CC1)S(=O)(=O)c1ccc(C)cc1 | -93 | 0.019 µM |  |  | 
COc1ccc2[nH]cc(C3=CCN(Cc4ccccc4)CC3)c2c1 | -65 | 1.1 µM | 7.7 | 4.3 | 
COc1ccccc1N1CCN(CCCNS(=O)(=O)c2ccc(C)cc2)CC1 | -20 | 0.052 µM | 7.5 | 2.6 | 
COc1ccccc1N1CCN(CCNS(=O)(=O)c2ccc(C)cc2)CC1 | -66 | 0.075 µM | 7.4 | 2.2 | 
